Reference: ChEMBL document CHEMBL5260806, “Hydrogen peroxide activated quinone methide precursors with enhanced DNA cross-linking capability and cytotoxicity towards cancer cells” (Eur J Med Chem, 2017)

Experiments:
Assay type in all cases: functional
[1] = tested on: SNB-19; assay: Anticancer activity against human SNB-19 cells assessed as cell growth inhibition incubated for 48 hrs by sulforhodamine B assay
[2] = tested on: MOLT-4; assay: Anticancer activity against human MOLT-4 cells assessed as cell growth inhibition incubated for 48 hrs by sulforhodamine B assay
How it was run: (§1)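 NCI DTP 60-cell-line screen run at National Cancer Institute. Cells grown in RPMI 1640 with 5% fetal bovine serum and 2 mM L-glutamine, seeded at 5,000–40,000 cells/well depending on doubling time. Single-dose screen at 10 µM gives growth percentage; dose-response series gives GI50.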

[3] = tested on: SK-OV-3; assay: Anticancer activity against human SK-OV-3 cells assessed as cell growth inhibition at 10 uM incubated for 48 hrs by sulforhodamine B assay; details: read-out: GI; how it was run: as §1
[4] = tested on: OVCAR-4; assay: Anticancer activity against human OVCAR-4 cells assessed as cell growth inhibition at 10 uM incubated for 48 hrs by sulforhodamine B assay; details: read-out: GI; how it was run: as §1
[5] = tested on: RPMI-8226; assay: Anticancer activity against human RPMI-8226 cells assessed as cell growth inhibition at 10 uM incubated for 48 hrs by sulforhodamine B assay; details: read-out: GI; how it was run: as §1
[6] = tested on: NCI-H460; assay: Anticancer activity against human NCI-H460 cells assessed as cell growth inhibition incubated for 48 hrs by sulforhodamine B assay; how it was run: as §1
[7] = tested on: DU-145; assay: Anticancer activity against human DU-145 cells assessed as cell growth inhibition at 10 uM incubated for 48 hrs by sulforhodamine B assay; details: read-out: GI
How it was run: (§2)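 NCI-60 screen: cell lines grown in RPMI 1640 with 5% FBS and 2 mM L-glutamine, plated in 96-well plates at 5,000–40,000 cells/well depending on doubling time. Each line has one single-dose arm at 10 µM and one dose-response arm giving GI50.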

[8] = tested on: LOX IMVI; assay: Anticancer activity against human LOX IMVI cells assessed as cell growth inhibition at 10 uM incubated for 48 hrs by sulforhodamine B assay; details: read-out: GI; how it was run: as §2
[9] = tested on: BT-549; assay: Anticancer activity against human BT-549 cells assessed as cell growth inhibition incubated for 48 hrs by sulforhodamine B assay; how it was run: as §2
[10] = tested on: M14; assay: Anticancer activity against human M14 cells assessed as cell growth inhibition at 10 uM incubated for 48 hrs by sulforhodamine B assay; details: read-out: GI; how it was run: as §2
[11] = tested on: CAKI-1; assay: Anticancer activity against human CAKI-1 cells assessed as cell growth inhibition at 10 uM incubated for 48 hrs by sulforhodamine B assay; details: read-out: GI; how it was run: as §2
[12] = tested on: HCT-15; assay: Anticancer activity against human HCT-15 cells assessed as cell growth inhibition incubated for 48 hrs by sulforhodamine B assay; how it was run: as §2
[13] = tested on: SK-MEL-5; assay: Anticancer activity against human SK-MEL-5 cells assessed as cell growth inhibition at 10 uM incubated for 48 hrs by sulforhodamine B assay; details: read-out: GI; how it was run: as §1
[14] = tested on: Hs-578T; assay: Anticancer activity against human Hs-578T cells assessed as cell growth inhibition incubated for 48 hrs by sulforhodamine B assay; how it was run: as §2
[15] = tested on: OVCAR-8; assay: Anticancer activity against human OVCAR-8 cells assessed as cell growth inhibition at 10 uM incubated for 48 hrs by sulforhodamine B assay; details: read-out: GI; how it was run: as §1
[16] = tested on: NCI-H23; assay: Anticancer activity against human NCI-H23 cells assessed as cell growth inhibition at 10 uM incubated for 48 hrs by sulforhodamine B assay; details: read-out: GI; how it was run: as §1
[17] = tested on: HCT-116; assay: Anticancer activity against human HCT-116 cells assessed as cell growth inhibition at 10 uM incubated for 48 hrs by sulforhodamine B assay; details: read-out: GI; how it was run: as §2
[18] = tested on: PC-3; assay: Anticancer activity against human PC-3 cells assessed as cell growth inhibition incubated for 48 hrs by sulforhodamine B assay; how it was run: as §1
[19] = tested on: SF-268; assay: Anticancer activity against human SF-268 cells assessed as cell growth inhibition at 10 uM incubated for 48 hrs by sulforhodamine B assay; details: read-out: GI; how it was run: as §1
[20] = tested on: SW-620; assay: Anticancer activity against human SW620 cells assessed as cell growth inhibition incubated for 48 hrs by sulforhodamine B assay
[21] = tested on: 786-0; assay: Anticancer activity against human 786-0 cells assessed as cell growth inhibition at 10 uM incubated for 48 hrs by sulforhodamine B assay; details: read-out: GI; how it was run: as §2
[22] = tested on: BT-549; assay: Anticancer activity against human BT-549 cells assessed as cell growth inhibition at 10 uM incubated for 48 hrs by sulforhodamine B assay; details: read-out: GI; how it was run: as §2
[23] = tested on: UO-31; assay: Anticancer activity against human UO-31 cells assessed as cell growth inhibition at 10 uM incubated for 48 hrs by sulforhodamine B assay; details: read-out: GI
[24] = tested on: SN12C; assay: Anticancer activity against human SN12C cells assessed as cell growth inhibition incubated for 48 hrs by sulforhodamine B assay
[25] = tested on: KM12; assay: Anticancer activity against human KM12 cells assessed as cell growth inhibition incubated for 48 hrs by sulforhodamine B assay; how it was run: as §2
[26] = tested on: KM12; assay: Anticancer activity against human KM12 cells assessed as cell growth inhibition at 10 uM incubated for 48 hrs by sulforhodamine B assay; details: read-out: GI; how it was run: as §2

`COc1cc(CBr)c(B2OC(C)(C)C(C)(C)O2)c(CBr)c1` gave a GI50 [1] of 2 µM, a GI50 [2] of 2 µM and an inhibition of growth at 10 µM [3] of less than 50%. For the same compound, the inhibition of growth at 10 µM [4] was less than 50%, the inhibition of growth at 10 µM [5] was less than 50% and the GI50 [6] was 2 µM. It also gave an inhibition of growth at 10 µM [7] of less than 50%, an inhibition of growth at 10 µM [8] of less than 50% and a GI50 [9] of 2 µM. The inhibition of growth at 10 µM [10] was less than 50%, the inhibition of growth at 10 µM [11] was less than 50% and the GI50 [12] was 2 µM. It also gave an inhibition of growth at 10 µM [13] of less than 50%, a GI50 [14] of 2 µM and an inhibition of growth at 10 µM [15] of less than 50%. The inhibition of growth at 10 µM [16] was less than 50%, the inhibition of growth at 10 µM [17] was less than 50% and the GI50 [18] was 2 µM. It also gave an inhibition of growth at 10 µM [19] of less than 50%, a GI50 [20] of 2 µM and an inhibition of growth at 10 µM [21] of less than 50%. For the same compound, the inhibition of growth at 10 µM [22] was less than 50%, the inhibition of growth at 10 µM [23] was less than 50% and the GI50 [24] was 2 µM. The GI50 [25] was 2 µM and the inhibition of growth at 10 µM [26] was less than 50%.
